# Experimental data taken from PubChem BioAssay AID493091 (Sanford-Burnham Center for Chemical Genomics, 2011).
# Values joined by “and” are separate entries in the source; they are usually repeats but may differ in a detail not shown here. Identical values can stand only once. In all, about 340,000 compounds went through this assay and about 3,000 (0.88%) were called active. The entries come from a sample that favours actives as a whole. A number with no mark means an inactive call.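 Rule for the calls: active = inhibition above about 50% at 20 µM (limit read from the data); inactive = the rest.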
# Biological target: Carboxy-terminal domain RNA polymerase II polypeptide A small phosphatase 1 (Homo sapiens) (UniProt Q9GZU7)
# Sequence (Q9GZU7 76-261 limits assumed): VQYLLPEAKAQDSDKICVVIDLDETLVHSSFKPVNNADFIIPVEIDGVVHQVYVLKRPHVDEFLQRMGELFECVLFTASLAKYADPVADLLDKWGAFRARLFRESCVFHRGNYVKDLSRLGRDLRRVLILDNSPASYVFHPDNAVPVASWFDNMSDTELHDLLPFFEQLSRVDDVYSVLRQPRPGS
# Experiment: inhibition of human SCP1 dephosphorylation activity – biochemical, colorimetric, uHTS, primary screen (AID 493091);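 note: plate controls were DMSO wells with enzyme for no effect and wells lacking enzyme for full effect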
# Conditions: Recombinant Scp1, phosphopeptide, malachite green phosphate absorbance; at 20 µM; hits give high values
# Method in brief: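 assay system = SCP-1 phosphatase catalytic domain, residues 76-261 | buffer or medium = 50 mM Tris acetate pH 5.5, 0.005% Tween-20, 10 mM MgCl2 | incubation = enzyme reaction 45 min at room temperature, colour 5 min, stabilisation 30 min | signal = Phosphate-binding colour reagent, absorbance read at 630 nm | measure = % inhibition at 20 µM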
row,SMILES,inhibition
1,CCC(C)NC(=O)/C=C/c1ccc(S(=O)(=O)NCc2ccco2)cc1 (stereo unspecified),6.25%
2,COC(=O)c1ccc(SCc2ccccc2)nc1,-6.97%
3,CN(CC(=O)Nc1ccc(F)c(F)c1F)C(=O)Cn1cnc2c1c(=O)n(C)c(=O)n2C,-3.89%
4,CCOC(=O)c1c(NC(=O)CNC2CCCc3ccccc32)sc(C(N)=O)c1C (stereo unspecified),-9.44%
5,CCOC(=O)N1CCN(C(=O)C2CC(c3ccc(F)cc3)=NO2)CC1 (stereo unspecified),-0.41%
6,CC(Oc1ccc(-c2ccccc2)c(F)c1)c1ccn(S(=O)(=O)c2cccc3ccccc23)n1 (stereo unspecified),-13.9%
7,CCOC(=O)c1cnn(Cc2ccccc2Cl)c1N,-4.87%
8,C#CCOCCOCCOCCNc1nc(N2CCN(C(=O)CCCCCCCCCCNC(=O)[C@H]([C@@H](C)CC)n3cc(CCCCN=C(N)N)nn3)CC2)nc(N2CCN(C(=O)CCCCCCCCCCNC(=O)[C@H](CO)n3cc(CCCSC)nn3)CC2)n1,53% (active)
9,COc1ccc(C(=O)COC(=O)CNC(=O)c2cccs2)cc1Br,-0.77%
10,O=C(COC(=O)c1ccc(O)cc1)Nc1nccs1,-1.45%
11,COc1ccc(NC(=O)CN(C)C(=O)/C=C/c2cn(Cc3ccccc3)nc2-c2cccnc2)cc1,97.8% (active)
12,CCOc1ccc(S(=O)(=O)N/N=C(\C)c2ccc(Cl)c(Cl)c2Cl)cc1,-6.85%
13,C=CCC(Nc1ccccc1)c1cccc(OC)c1OC (stereo unspecified),0.9%
14,CN(c1ccccc1)S(=O)(=O)c1ccc(Cl)c(C(=O)OCC(=O)N2CCOCC2)c1,-10.4%
15,Cc1ccc(C)c(-c2nnc(NC(=O)CS(=O)(=O)c3ccccc3)o2)c1,-3.82%
16,CN(c1ccccc1)S(=O)(=O)c1cccc(C(=O)NNC(=O)c2ccncc2)c1,-6.19%
17,CCS(=O)(=O)N1CCCC(C(=O)NCCCN(C)Cc2ccccc2)C1 (stereo unspecified),-3.41%
18,O=C(COC(=O)c1cnc(Cl)c(Cl)c1)NCc1ccco1,53.3% (active)
19,CCN(CC)c1ccc([N+](=O)[O-])cc1C(=O)O,-4.84%
20,Cc1c(OC(C)C(=O)N[C@@H](Cc2ccccc2)C(=O)O)ccc2c3c(c(=O)oc12)CCCC3 (stereo partly specified),4.1%
21,CSc1ccc(C#N)cc1NC(=O)c1cccc(Cl)c1,-21.5%
22,O=C(COC(=O)c1ccccc1)Nc1cccc(S(=O)(=O)N2CCOCC2)c1,-6.52%

row,SMILES,inhibition
1,CN(C(=O)CSc1nnc(-c2c[nH]c3ccccc23)o1)C1CCS(=O)(=O)C1 (stereo unspecified),-5.57%
2,CC(C)NC(=O)C(c1ccc(F)cc1)N(C(=O)CCC(=O)Nc1ccccn1)c1ccccc1F (stereo unspecified),-5.49%
3,Cc1c(CCC(=O)N[C@@H](CC(C)C)C(=O)O)c(=O)oc2c(C)c3oc4c(c3cc12)CCCC4,-2.45%
4,Oc1[nH]c2ccccc2c1N=Nc1c(F)c(F)c(F)c(F)c1F,-10.4%
5,O=C(Nc1nc(-c2ccco2)c(-c2ccco2)s1)c1ccco1,-3.82%
6,O=C(N/N=C/c1ccc(Br)o1)c1cncc(Br)c1,0.65%
7,C#CCOCCOCCOCCNc1nc(N2CCN(C(=O)CCCCCCCCCCNC(=O)[C@H](CCCCN)n3cc(C)nn3)CC2)nc(N2CCN(C(=O)CCCCCCCCCCNC(=O)[C@H](CO)n3cc(CCCSC)nn3)CC2)n1,26.8%
8,Cc1ccc(C(=O)N/N=C/c2cccc3ccccc23)cn1,0.35%
9,O=C(O)c1ccccc1-c1ccccc1C(=O)NCc1cccnc1,-6.94%
10,COc1ccccc1OCCCCCCN1CCN(C)CC1,-4.32%
11,CC(C)(C)C1CCc2c(sc3nc(SCC(N)=O)nc(N)c23)C1 (stereo unspecified),5.56%
12,COC(=O)c1ccccc1NC(=O)CN(Cc1ccc(Cl)cc1)S(C)(=O)=O,-4.27%
13,O=C(CCNC(=O)c1ccccc1)NN=Cc1ccc(Br)o1,70.2% (active)
14,Cn1c(N)c(C(=O)COC(=O)c2ccc3ccccc3c2)c(=O)n(C)c1=O,53% (active)
15,O=C(CCNC(=O)c1ccccc1Cl)NN=Cc1ccco1,10.6%
16,O=C(CSc1nc2ccccc2c(=O)[nH]1)Nc1nc(-c2ccc(Br)cc2)cs1,3.75%
17,O=C(COc1ccccc1)Nc1ccc(N2CCN(C(=O)c3cccs3)CC2)cc1,-5.15%
18,COC(=O)c1ccc(-c2c(-c3ccccc3)ncc3cc(OC)c(OC)cc23)cc1,66.9% (active)
19,O=C(COC(=O)c1cccs1)NCc1cccs1,-4.94%
20,CCOc1ccc(-c2nnn(CC(=O)N3CCN(c4ccc(OC)cc4)CC3)n2)cc1OCC,-1.29%
21,Cc1cc(C)nc(SCc2cn3c(C)cc(C)nc3n2)n1,-3.52%
22,Cc1cccc(N2CCN(Cc3nc(C4CC4)no3)CC2)n1,-8.45%

row,SMILES,inhibition
1,N/C(=N\OC(=O)N1c2ccccc2Sc2ccccc21)c1ccc(Br)cc1,69% (active)
2,COc1ccccc1N(CC(=O)NC1CCCC1)C(=O)C1(C)CC(=O)N=C2C=CC(C)=CN21 (stereo unspecified),-2.31%
3,Cc1ccc(S(=O)(=O)c2c[nH]c3ccc(Cl)cc3c2=O)cc1,30.5%
4,CC(C)CCOc1ccc(C(=O)C[N+]2(C)CCOCC2)cc1,51% (active)
5,CC(C)(C)OC(=O)C1=C(CO)CS[C@@H]2[C@H](NC(=O)Cc3ccccc3)C(=O)N12,1.29%
6,CC(C)c1cc(NCc2ccccn2)n2c(nc3ccccc32)c1C#N,-0.31%
7,COc1ccc(S(=O)(=O)N2CCN(CC(=O)N3CCOCC3)CC2)cc1OC,-0.04%
8,c1ccc(CSc2nnc(-c3ccco3)c(-c3ccco3)n2)cc1,79.2% (active)
9,CSc1nc(-c2ccco2)nn1C(=O)c1ccccc1Cl,-10.4%
10,O=C(COC(=O)[C@H](Cc1ccccc1)NC(=O)c1cccs1)Nc1cc(F)ccc1F,-10.5%
11,CCc1ccc(NC(=O)CS(=O)CC(=O)N2CCN(c3ccccc3F)CC2)cc1 (stereo unspecified),-3.07%
12,COc1ccc(NC(=O)CN(C)C(=O)c2cc(-c3ccc(C)o3)nc3ccccc23)cc1,-3.85%
13,Cc1c(Cl)c([N+](=O)[O-])nn1CCCC(=O)NC(C)c1ccccc1 (stereo unspecified),-27.1%
14,COc1ccc(C(=O)NCc2nnc(SCC(=O)NC3=NCCS3)n2C)cc1,-3.07%
15,CCOC(=O)C1=C(NC(=S)NC(=O)c2ccccc2)c2ccccc2CC1(C)C,-6.2%
16,ON=C1/C(=N\O)CC2(C/C1=N/O)OCCO2,58% (active)
17,OC1CSc2nc3ccccc3n2C1 (stereo unspecified),-14.6%
18,O=C(CNC(=O)c1cc2c(s1)CCC2)Nc1ccccc1Br,-7%
19,Cc1ccc(CCCOC(=O)C[N+]2(C)CCCC2)cc1,101% (active)
20,CCOc1cc(/C=C2\C(=N)N3N=C(C)SC3=NC2=O)ccc1OCCOc1ccccc1,-5.68%
21,Cc1c(CCOC(=O)CC23CC4CC(CC(C)(C4)C2)C3)sc[n+]1Cc1ccc([N+](=O)[O-])cc1,12.7% and 5.4%
22,COc1ccc(/C=C/C(=O)OCC(=O)NC2CCCCCC2)cc1OC,53% (active)

row,SMILES,inhibition
1,Cc1ccc(-c2c3c(=O)n(C)c(=O)n(C)c3cn2-n2cnnc2)cc1,-6%
2,CCOC(=O)C1CCN(S(=O)(=O)c2c(C)noc2C)CC1,-4.7%
3,Cc1ccc(Cc2nnc(SCC(=O)Nc3ccc(C)cc3C)[nH]c2=O)cc1,53.8% (active)
4,Cc1sc2nc(CSCC(=O)NC3CCCCC3)[nH]c(=O)c2c1C,1.62%
5,CCOC(=O)C(=Cc1ccccc1OC)C(=O)OCC,-0.82%
6,CCCC(C(=O)N1CCOCC1)N1C(=O)C2C3C=CC(C3)C2C1=O (stereo unspecified),1.46%
7,CS(=O)(=O)NCc1ccc(C(=O)NCc2ccccc2)cc1,-6.79%
8,COC(=O)C1C(=O)NCC1c1ccc(OC)cc1 (stereo unspecified),-1.05%
9,COc1ccccc1NC(=O)CCC(=O)OC(C)C(=O)c1ccccc1 (stereo unspecified),-10.3%
10,N#Cc1c(N2CCCCC2)nc(N)c2c(N)nc(SCC(=O)O)cc12,65.9% (active)
11,Cc1nnc(SCc2ccc(C(=O)c3ccc(Cl)cc3)o2)n1-c1ccccc1,7.29%
12,COc1ccc(S(=O)(=O)N2CCN(C(=O)c3cc(C)oc3C)CC2)cc1,-8.28%
13,CC[n+]1c(C)n(-c2ccccc2)c2ccc(NC(C)=O)cc21,59.6% (active)
14,COc1ccc(N2CCN(C(=O)CSc3nc4cc(OC)c(OC)cc4cc3C#N)CC2)cc1,67.5% (active)
15,COc1ccc(OCC(=O)NNC(=O)c2ccc(-c3ccccc3)cc2)cc1,69.9% (active)
16,COc1ccccc1N(C)C(=O)c1cc(S(=O)(=O)N2CCc3ccccc32)cn1C,-4.84%
17,CC1CCN(c2ccc(S(=O)(=O)Nc3cc(C(=O)O)cc(C(=O)O)c3)cc2[N+](=O)[O-])CC1,54.5% (active)
18,CN(CC(=O)NCCc1ccccn1)S(=O)(=O)c1ccc(Cl)cc1,-6.06%
19,O=C(COC(=O)c1ccc(F)cc1F)Nc1ncccn1,87% (active)
20,Cc1ncn2cc(-c3ccc(Cl)cc3Cl)[nH]c(=O)c12,-6.56%
